The target in test [1] is T1, Proteasome assembly chaperone 3 (Homo sapiens) (UniProt Q9BT73).
T1 sequence (whole entry): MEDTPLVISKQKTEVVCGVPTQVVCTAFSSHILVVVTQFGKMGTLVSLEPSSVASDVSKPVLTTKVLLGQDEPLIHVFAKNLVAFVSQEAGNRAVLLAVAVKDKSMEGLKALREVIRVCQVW
Kind of test: Inhibition of N-terminal mKG-labeled PAC3/C-terminal mKG-labeled PAC3 homodimer (unknown origin) protein-protein interaction at 10 uM preincubated for 1 hr with protein followed by another protein addition and measured after 17 hrs by fluorescence based protein-fragment complementation assay relative to control. The essentials:
(§1)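 In vitro protein-fragment complementation assay. Compounds were added as DMSO solutions at 10, 1 or 0.1 μM. The decrease in fluorescence intensity was converted to percent inhibition.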

The target of test [2] is T2, PAC1-PAC2 complex (Homo sapiens) (UniProt O95456+Q969U7). Kind of test: Inhibition of N-terminal mKG-labeled PAC1/C-terminal mKG-labeled PAC2 (unknown origin) protein-protein interaction at 10 uM preincubated for 1 hr with protein followed by another protein addition and measured after 17 hrs by fluorescence based protein-fragment complementation assay relative to control. It is filed as protein-complex assay. The essentials: as §1

Test [3] deals with T1, Proteasome assembly chaperone 3 (Homo sapiens). Kind of test: Inhibition of N-terminal mKG-labeled PAC3/C-terminal mKG-labeled PAC3 homodimer (unknown origin) protein-protein interaction at 0.1 uM preincubated for 1 hr with protein followed by another protein addition and measured after 17 hrs by fluorescence based protein-fragment complementation assay relative to control. The essentials:
as §1

The target in test [4] is T2, PAC1-PAC2 complex (Homo sapiens). Kind of test: Inhibition of N-terminal mKG-labeled PAC1/C-terminal mKG-labeled PAC2 (unknown origin) protein-protein interaction at 0.1 uM preincubated for 1 hr with protein followed by another protein addition and measured after 17 hrs by fluorescence based protein-fragment complementation assay relative to control. It counts as protein-complex assay. The essentials:
as §1

For test [5] the target is unchanged. Briefly: Inhibition of N-terminal mKG-labeled PAC1/C-terminal mKG-labeled PAC2 (unknown origin) protein-protein interaction at 1 uM preincubated for 1 hr with protein followed by another protein addition and measured after 17 hrs by fluorescence based protein-fragment complementation assay relative to control. It is filed as protein-complex assay. The essentials:
as §1

Test [6] concerns the target T1, Proteasome assembly chaperone 3 (Homo sapiens). Kind of test: Inhibition of N-terminal mKG-labeled PAC3/C-terminal mKG-labeled PAC3 homodimer (unknown origin) protein-protein interaction at 1 uM preincubated for 1 hr with protein followed by another protein addition and measured after 17 hrs by fluorescence based protein-fragment complementation assay relative to control. The essentials:
as §1

The target in test [7] is T3, PAC1-PAC2 complex (Homo sapiens, UniProt O95456+Q969U7).
T3 sequence (O95456 whole entry): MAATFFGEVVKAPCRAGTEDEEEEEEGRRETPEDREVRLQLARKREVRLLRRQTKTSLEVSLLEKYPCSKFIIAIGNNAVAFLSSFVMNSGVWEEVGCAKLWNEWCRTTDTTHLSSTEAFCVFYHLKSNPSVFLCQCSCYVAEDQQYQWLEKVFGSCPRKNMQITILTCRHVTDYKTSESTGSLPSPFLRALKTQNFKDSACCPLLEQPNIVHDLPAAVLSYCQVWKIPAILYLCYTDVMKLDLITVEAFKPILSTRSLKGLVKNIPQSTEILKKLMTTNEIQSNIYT
T3 sequence (Q969U7 whole entry): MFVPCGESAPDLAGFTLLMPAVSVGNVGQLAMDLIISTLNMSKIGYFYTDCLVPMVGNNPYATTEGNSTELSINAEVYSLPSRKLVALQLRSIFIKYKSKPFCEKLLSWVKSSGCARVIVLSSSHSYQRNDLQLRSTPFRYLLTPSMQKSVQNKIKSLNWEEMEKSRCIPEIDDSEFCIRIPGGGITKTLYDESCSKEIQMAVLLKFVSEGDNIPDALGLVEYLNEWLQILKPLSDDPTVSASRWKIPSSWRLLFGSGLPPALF
Briefly: Inhibition of PAC1/PAC2 heterodimer (unknown origin) protein-protein interaction. It counts as protein-complex assay.

For test [8], the target named is T4, Proteasome assembly chaperone 3 (Homo sapiens, UniProt Q9BT73).
T4 sequence (Q9BT73 whole entry): T1 sequence (whole entry)
Kind of test: Inhibition of PAC3 homodimer (unknown origin) protein-protein interaction.

This note sets out measurements from ChEMBL document CHEMBL4382236, “Synthesis and biological evaluation of thielocin B1 analogues as protein-protein interaction inhibitors of PAC3 homodimer” (Bioorg Med Chem, 2018).

As for `COCOC(=O)c1c(C)c(C)c(OC(=O)c2c(C)c(C)c(OCc3cccc(COc4c(C)c(C)c(C(=O)Oc5c(C)c(C)c(C(=O)OCOC)c(OC)c5C)c(OC)c4C)c3Br)c(C)c2OC)c(C)c1OC`, the inhibition in test [1] came to 0%; in test [2], 6%; in test [3], 0%; in test [4], 3%; in test [5], 0%; in test [6], 0%.

`COc1c(C)c(OC(=O)c2c(C)c(C)c(OC(=O)CCC(=O)Oc3c(C)c(C)c(C(=O)Oc4c(C)c(C)c(C(=O)O)c(OC)c4C)c(OC)c3C)c(C)c2OC)c(C)c(C)c1C(=O)O`: the inhibition in test [1] came out at 34%; in test [2] it was 28%; in test [3], 0%; in test [4], 5%; in test [5], 16%; in test [6] it was 9%.

Take `COc1c(C)c(OC(=O)c2c(C)c(C)c(OC/C=C/COc3c(C)c(C)c(C(=O)Oc4c(C)c(C)c(C(=O)O)c(OC)c4C)c(OC)c3C)c(C)c2OC)c(C)c(C)c1C(=O)O`: the inhibition amounted to 94% in test [1]; 68% in test [2]; 7% in test [3]; 5% in test [4]; 16% in test [5]; 30% in test [6].

Consider `COc1c(C)c(OC(=O)c2c(C)c(C)c(OC(=O)c3c(C)c(Oc4c(C)c(C)c(C(=O)Oc5c(C)c(C)c(C(=O)O)c(OC)c5C)c(OC)c4C)c(O)c(C)c3O)c(C)c2OC)c(C)c(C)c1C(=O)O`, for which the inhibition was found to be 85% in test [3], 9% in test [4], 9% in test [5] and 94% in test [6]. Further, the IC50 in test [7] was above 250 µM; in test [8], 0.02 µM.

For `COc1c(C)c(OC(=O)c2ccc(Oc3cccc(C(=O)Oc4c(C)c(C)c(C(=O)Oc5c(C)c(C)c(C(=O)O)c(OC)c5C)c(OC)c4C)c3)cc2)c(C)c(C)c1C(=O)O`, the inhibition in test [1] came to 99%; in test [2], 98%; in test [3], 7%; in test [4], 9%; in test [5], 35%; in test [6], 37%.

Regarding `COc1c(C)c(OC(=O)c2c(C)c(C)c(OC(=O)c3c(C)c(C(=O)Oc4c(C)c(C)c(C(=O)Oc5c(C)c(C)c(C(=O)O)c(OC)c5C)c(OC)c4C)c(O)c(C)c3O)c(C)c2OC)c(C)c(C)c1C(=O)O`, the inhibition turned out to be 94% in test [1]; 69% in test [2]; 4% in test [3]; 21% in test [4]; 23% in test [5]; 17% in test [6].

Regarding `COCOC(=O)c1c(C)c(C)c(OC(=O)c2c(C)c(C)c(OC(=O)c3c(C)c(C(=O)Oc4c(C)c(C)c(C(=O)Oc5c(C)c(C)c(C(=O)OCOC)c(OC)c5C)c(OC)c4C)c(OC)c(C)c3OC)c(C)c2OC)c(C)c1OC`, the inhibition in test [1] was determined as 2%; in test [2] it was 1%; in test [3], 12%; in test [4], 3%; in test [5] it was 0%; in test [6] it was 5%.

As for `COc1c(C)c(OC(=O)c2c(C)c(C)c(OC[C@H](O)[C@@H](O)COc3c(C)c(C)c(C(=O)Oc4c(C)c(C)c(C(=O)O)c(OC)c4C)c(OC)c3C)c(C)c2OC)c(C)c(C)c1C(=O)O`, the inhibition in test [1] was 53%; in test [2] it was 39%; in test [3], 0%; in test [4], 5%; in test [5] it was 17%; in test [6], 17%.

In test [8], `COc1c(C)c(OC(=O)c2c(C)c(C)c(OC(=O)C3=C(C)[C@@](C)(O)[C@@]4(O)Oc5c(C)c(OC)c(C(=O)Oc6c(C)c(C)c(C(=O)O)c(OC)c6C)c(C)c5C[C@@]4(C)C3=O)c(C)c2OC)c(C)c(C)c1C(=O)O` yielded an IC50 above 250 µM.

Consider `COc1c(C)c(OC(=O)c2c(C)c(C)c(OCc3cccc(COc4c(C)c(C)c(C(=O)Oc5c(C)c(C)c(C(=O)O)c(OC)c5C)c(OC)c4C)n3)c(C)c2OC)c(C)c(C)c1C(=O)O`, for which the inhibition in test [1] is 88%; in test [2], 40%; in test [3] it was 18%; in test [4], 9%; in test [5], 5%; in test [6] it was 43%.

As for `COc1c(C)c(OC(=O)c2c(C)c(C)c(OC(=O)c3c(C)cc(O)c(Cc4c(C)c(C(=O)Oc5c(C)c(C)c(C(=O)Oc6c(C)c(C)c(C(=O)O)c(OC)c6C)c(OC)c5C)c(O)c(C)c4O)c3O)c(C)c2OC)c(C)c(C)c1C(=O)O`, the IC50 in test [8] is above 250 µM.

As for `COc1c(C)c(OC(=O)c2c(C)c(C)c(OCc3cccc(COc4c(C)c(C)c(C(=O)Oc5c(C)c(C)c(C(=O)O)c(OC)c5C)c(OC)c4C)c3Br)c(C)c2OC)c(C)c(C)c1C(=O)O`, the inhibition is 86% in test [1]; 57% in test [2]; 26% in test [3]; 3% in test [4]; 5% in test [5]; 38% in test [6].

For `COc1c(C)c(OC(=O)c2c(C)c(C)c(OC[C@@H]3OC(=O)O[C@H]3COc3c(C)c(C)c(C(=O)Oc4c(C)c(C)c(C(=O)O)c(OC)c4C)c(OC)c3C)c(C)c2OC)c(C)c(C)c1C(=O)O`, the inhibition in test [1] is 41%; in test [2], 49%; in test [3], 2%; in test [4], 15%; in test [5], 17%; in test [6], 5%.

As to `COc1c(C)c(OC(=O)c2c(C)c(C)c(OC(=O)c3c(C)c(C(=O)Oc4c(C)c(C)c(C(=O)Oc5c(C)c(C)c(C(=O)O)c(OC)c5C)c(OC)c4C)c(OC)c(C)c3OC)c(C)c2OC)c(C)c(C)c1C(=O)O`, the inhibition in test [1] was 85%; in test [2], 38%; in test [3], 29%; in test [4], 9%; in test [5], 2%; in test [6], 49%.

Turning to `COc1c(C)c(OC(=O)c2ccc(Oc3cccc(C(=O)Oc4c(C)c(C)c(C(=O)Oc5c(C)c(C)c(C(=O)O)c(OC)c5C)c(OC)c4C)c3C)cc2)c(C)c(C)c1C(=O)O`, the inhibition in test [1] was 98%; in test [2] it was 91%; in test [3], 4%; in test [4], 15%; in test [5] it was 37%; in test [6], 40%.

`COc1c(C)c(OC(=O)c2ccc(Oc3cccc(C(=O)Oc4c(C)c(C)c(C(=O)Oc5c(C)c(C)c(C(=O)O)c(OC)c5C)c(OC)c4C)c3C)c(C)c2)c(C)c(C)c1C(=O)O`: the inhibition in test [1] was 99%; in test [2], 89%; in test [3], 19%; in test [4], 1%; in test [5], 31%; in test [6], 34%.

For the molecule `COc1c(C)c(O)c(C)c(C)c1C(=O)Oc1c(C)c(C)c(C(=O)O)c(OC)c1C`, the inhibition in test [1] amounted to 21%; in test [2], 11%; in test [3], 11%; in test [4], 3%; in test [5] it was 0%; in test [6], 9%.
